Measured values collected from several papers.
Protocols differ between the studies behind these lines.
Target: Dual specificity protein kinase TTK (TTK, Homo sapiens, UniProt P33981)
One construct used (P33981 1-857): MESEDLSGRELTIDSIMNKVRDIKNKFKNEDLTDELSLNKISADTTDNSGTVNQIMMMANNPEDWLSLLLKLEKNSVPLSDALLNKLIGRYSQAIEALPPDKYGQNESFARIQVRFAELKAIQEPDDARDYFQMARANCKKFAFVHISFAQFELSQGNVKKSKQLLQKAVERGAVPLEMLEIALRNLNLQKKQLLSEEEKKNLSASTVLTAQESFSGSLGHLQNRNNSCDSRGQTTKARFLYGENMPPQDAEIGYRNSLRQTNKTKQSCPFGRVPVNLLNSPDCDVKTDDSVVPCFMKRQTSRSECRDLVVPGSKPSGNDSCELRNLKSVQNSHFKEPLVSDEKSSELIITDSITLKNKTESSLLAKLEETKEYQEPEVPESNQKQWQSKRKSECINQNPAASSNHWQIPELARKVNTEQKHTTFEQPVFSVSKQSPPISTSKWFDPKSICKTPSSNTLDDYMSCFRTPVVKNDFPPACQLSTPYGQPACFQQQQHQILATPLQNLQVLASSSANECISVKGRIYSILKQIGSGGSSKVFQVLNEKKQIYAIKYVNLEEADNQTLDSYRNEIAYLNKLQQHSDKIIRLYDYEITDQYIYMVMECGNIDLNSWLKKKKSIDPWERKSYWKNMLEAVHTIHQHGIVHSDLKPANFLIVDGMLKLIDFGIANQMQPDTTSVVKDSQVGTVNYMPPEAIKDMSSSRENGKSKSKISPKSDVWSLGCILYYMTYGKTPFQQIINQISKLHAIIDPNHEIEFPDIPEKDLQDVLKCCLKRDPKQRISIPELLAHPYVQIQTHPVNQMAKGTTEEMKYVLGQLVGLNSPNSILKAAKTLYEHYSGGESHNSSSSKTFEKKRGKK

Compound | assay | conditions | quantity | value
CC(C)(O)[C@H]1CC[C@H](Nc2ccc3ncc(-c4cccc(C(F)(F)F)c4)n3n2)CC1 | enzyme activity, inhibitor | 1 µM | remaining activity | 79.8%
COc1cc(Nc2cnc(C#N)c(O[C@H](C)CN(C)C)n2)ncc1-c1cnn(C)c1 | enzyme activity, inhibitor, radiometric | 1 µM | remaining activity | 81%
CCN1CCC2(CC1)NC(=O)c1c(c3ccc(Cl)c(Cl)c3n1C)C2C#N (racemic) | thermal stability, DSF | 10 µM | ΔTm | 0.6 °C
Cn1c(=O)n(-c2ccc(C(C)(C)C#N)cc2)c2c3cc(-c4cnc5ccccc5c4)ccc3ncc21 | enzyme activity, inhibitor | 10 µM | remaining activity | 91%
CCS(=O)(=O)c1cc2cc(C[C@](O)(CC(C)(C)c3ccc(F)cc3C(N)=O)C(F)(F)F)[nH]c2cn1 | cell-free assay, competition with immobilised ligand | 1 µM | remaining binding | 99%
Cn1c2c(c3ccc(Cl)c(Cl)c31)C(C#N)C1(CCNCC1)NC2=O (racemic) | thermal stability, DSF | 10 µM | ΔTm | 0.7 °C
CC(C)(C)c1nc2c(s1)c1nc(N)ncc1c1ccc(NS(=O)(=O)c3c(F)cccc3F)c(F)c12 | enzyme activity, inhibitor, radiometric | 1 µM | remaining activity | 90%
FC(F)(F)Oc1cccc(-c2cnc3ccc(-c4ccncc4)nn23)c1 | enzyme activity, inhibitor, radiometric | 1 µM | activity vs control | 70%
Nc1nc(Nc2ccc(S(N)(=O)=O)cc2)nn1C(=O)c1c(F)cccc1F | cell-free assay | 0.5 µM | remaining signal | 77.5%
COc1cc(Cl)c(C(=O)N[C@@H](CN[C@H]2CC[C@@H](N)CC2)Cc2ccc(C#N)cc2)cc1-c1ccc(CN[C@H](C)c2ccc(C)cc2)o1 | enzyme activity, inhibitor | 1 µM | remaining activity | 95%
Cn1c2c(Cl)c(Cl)ccc2c2cn[nH]c(=O)c21 | thermal stability, DSF | 10 µM | ΔTm | 0.6 °C
Cc1ccc(NC(=O)c2ccc(CN3CCN(C)CC3)cc2)cc1Nc1nc(-c2cccnc2)cs1 | cell-free assay | 0.5 µM | remaining signal | 112%
NS(=O)(=O)c1cc(NC(=O)C2(c3ccccc3Cl)CC2)ccc1Oc1cccc(Cl)c1 | cell-free assay, competition with immobilised ligand | 1 µM | remaining binding | 100%
C#Cc1cccc(Nc2ncnc3cc(OCCOC)c(OCCOC)cc23)c1 | cell-free assay | 0.5 µM | remaining signal | 91.8%
Cc1noc([C@H]2C[C@@H](c3ccc(C(F)(F)F)cc3)CN(C(=O)N3CCS(=O)(=O)C3)C2)n1 | cell-free assay, competition with immobilised ligand | 1 µM | remaining binding | 100%
CCN(CC)CCNC(=O)c1c(C)[nH]c(/C=C2\C(=O)Nc3ccc(F)cc32)c1C | cell-free assay | 0.5 µM | remaining signal | 68%
Cc1c[nH]c2nccc(Oc3c(F)cc(Nc4cc(Cl)nc(N)n4)cc3F)c12 | cell-free assay, competition with immobilised ligand | 0.1 µM | remaining binding | 96%
COc1cc(/C=C/C(=O)CC(=O)/C=C/c2ccc(O)c(OC)c2)ccc1O | enzyme activity, inhibitor | 1 µM | activity vs control | 51%
O=C(NC[C@@H]1[C@H]2CN(C(=O)OCc3cc(C(F)(F)F)cc(C(F)(F)F)c3)C[C@@H]12)c1ccc2[nH]nnc2c1 | cell-free assay, competition with immobilised ligand | 1 µM | remaining binding | 91%
Cn1c2c(c3ccc(Cl)c(Cl)c31)C(C#N)C1(CCCCC1)NC2=O (racemic) | thermal stability, DSF | 10 µM | ΔTm | 0.7 °C
O=C(Nc1cccnn1)N1CCC(=Cc2cccc(Oc3ccc(C(F)(F)F)cn3)c2)CC1 | cell-free assay, competition with immobilised ligand | 1 µM | remaining binding | 100%
FC(F)c1nc2ccccc2n1-c1nc(N2CCOCC2)nc(N2CCOCC2)n1 | enzyme activity, inhibitor | 10 µM | remaining activity | 88%
